Bounds are passed on as bounds.

A word on the IC50: it is the concentration that gives 50% inhibition. Low values mean greater potency, high ones weaker potency. By AUC(0-t) is commonly meant exposure summed from dosing to a finite time, without extrapolation to infinity. Low values mean less exposure, high ones more exposure. The term Cmax denotes the highest concentration seen after dosing. For orientation: clearance means the rate of elimination divided by the concentration. Read a high clearance as a high capacity for elimination. What is called AUC is the area under the concentration-time curve, a measure of exposure. High values mean high exposure, low ones low exposure. Usually Tmax stands for the time from dosing to the highest level. By MRT is commonly meant the average time that molecules of a dose stay in the body.

Data set [1] relates to PC-3. Nature of the data set: cells. The note with it: Homo sapiens, PC-3, 72 h.
The subject of data set [2] is MDA-MB-231. Nature of the data set: cells. The note with it: Homo sapiens, MDA-MB-231, 72 h.
For data set [3], the system named is K562. The experiment in a line: Antiproliferative activity against human K562 cells after 72 hrs. Format: functional, cell-based. The settings on record: K562, 72 h.
Data set [4] in a line: (§1) Protein binding in human serum at 10 uM. The data set is classed as ADME, cell-free. The settings on record: read-out: PPB (converted). Summed up:
(§2)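 Binding to human serum proteins measured at a compound concentration of 10 μM.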

The nature of data set [5]: AUC (0-4 hrs) in BALB/c mouse at 50 mg/kg, po after 4 hrs. The data set is classed as ADME, organism-based. Set-up: time < 4 hr, dose 50 mg/kg, route oral. The note with it: plasma. Summed up: (§3)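 Mouse 4 h oral exposure screen: oral dose of 50 mg/kg given as a solution in 1:1 propylene glycol:water. Plasma drug levels followed over 4 h, giving AUC(0-4h), peak concentration (Cmax) and the concentration at 4 h.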

Data set [6] relates to WiDr. The experiment in a line: cells. The note with it: Homo sapiens, 72 h.
A short description of data set [7]: Cmax in BALB/c mouse at 50 mg/kg, po after 4 hrs. The data set is classed as ADME, organism-based. The note with it: in vivo. Set-up: dose 50 mg/kg, route oral. In short, it runs like this: as §3
Data set [8] in a line: Plasma concentration in BALB/c mouse at 50 mg/kg, po after 4 hrs. The data set is classed as ADME, organism-based. Set-up: dose 50 mg/kg, route oral. Summed up:
as §3

Data set [9] can be described thus: Cmax in Sprague-Dawley rat at 10 mg/kg, iv. Set-up: dose 10 mg/kg, route intravenous. Format: ADME, organism-based. The note with it: in vivo. In short, it runs like this: (§4)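 Sprague–Dawley rats each given 10 mg/kg of compound, either intravenously or orally, in separate arms. Pharmacokinetic parameters were reported for each route as means with a variability term in parentheses. These were Cmax, Tmax, AUCtot, t1/2, MRT, and, for the iv dose, Cl and Vss. Oral bioavailability (Fpo) was reported for the oral arm.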

In data set [10] the test system is Rattus norvegicus. Nature of the data set: Clearance in Sprague-Dawley rat at 10 mg/kg, iv. The note with it: in vivo. Set-up: dose 10 mg/kg, route intravenous. Format: ADME, organism-based. In short, it runs like this:
(§5)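 Sprague-Dawley rats dosed at 10 mg/kg, either iv or orally, with drug as a solution in citric acid buffer pH 4.6. Parameters derived from plasma levels: Cmax, Tmax, AUCtot, t1/2, MRT, clearance, Vss, and oral bioavailability.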

Data set [11] is described as follows: AUC (total) in Sprague-Dawley rat at 10 mg/kg, iv. The note with it: plasma. Set-up: dose 10 mg/kg, route intravenous. Format: ADME, organism-based. Summed up:
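Sprague–Dawley rats; single 10 mg/kg intravenous dose as a solution in citric acid buffer at pH 4.6. Total plasma AUC (μM·h) taken from the pharmacokinetic profile alongside Cmax, t1/2, MRT, clearance and Vss.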

Data set [12] can be described thus: Tmax in Sprague-Dawley rat at 10 mg/kg, po. The data set is classed as ADME, organism-based. Set-up: dose 10 mg/kg, route oral. The note with it: in vivo. Summed up: as §5
The nature of data set [13]: Mean residence time in Sprague-Dawley rat at 10 mg/kg, po. The data set is classed as ADME, organism-based. Set-up: dose 10 mg/kg, route oral. The note with it: in vivo. In short, it runs like this:
as §5

For data set [14], the system named is Rattus norvegicus. The experiment in a line: Oral bioavailability in Sprague-Dawley rat at 10 mg/kg, po. The note with it: in vivo. Format: ADME, organism-based. Summed up:
as §4

The species named for data set [15] is Mus musculus. The experiment in a line: Toxicity in nude mouse. Format: organism-based. The settings on record: in vivo. In short, it runs like this: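 K562 cells implanted subcutaneously in nude mice and staged to about 300 mg tumors. Oral dosing once daily at 5 or 50 mg/kg on a 5 day on/2 day off schedule for two cycles. Toxicity scored as animal deaths or lack of weight gain.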

Data set [16] is described as follows: Mean residence time in Sprague-Dawley rat at 10 mg/kg, iv. Format: ADME, organism-based. Set-up: dose 10 mg/kg, route intravenous. The settings on record: in vivo. In short, it runs like this: as §5
Data set [17] is described as follows: Volume of distribution in Sprague-Dawley rat at 10 mg/kg, iv. Format: ADME, organism-based. Set-up: dose 10 mg/kg, route intravenous. The settings on record: in vivo, read-out: Vss. Summed up: as §5
The nature of data set [18]: Cmax in Sprague-Dawley rat at 10 mg/kg, po. The data set is classed as ADME, organism-based. Set-up: dose 10 mg/kg, route oral. The settings on record: in vivo. In short, it runs like this: as §4
The test system of data set [19] is Serum. The data set is described as §1. The data set is classed as ADME, cell-free. The settings on record: 10 µM. In short, it runs like this: as §2
Data set [20] in a line: AUC (total) in Sprague-Dawley rat at 10 mg/kg, po. The data set is classed as ADME, organism-based. Set-up: dose 10 mg/kg, route oral. The settings on record: plasma. In short, it runs like this: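 Sprague–Dawley rats; single 10 mg/kg oral dose given as a solution. Total plasma AUC (μM·h) taken from the pharmacokinetic profile alongside Cmax, Tmax, t1/2 and MRT.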

Turning to `Cc1cccc(Cl)c1NC(=O)c1cnc(Nc2cccc(NCCCn3ccnc3)n2)s1`, the 50% inhibitory concentration (IC50) is 2.8 nM in data set [1], under 3 nM in [2], under 3 nM in data set [3] and 4.1 nM in data set [6]. For the same compound, in data set [4], the fraction unbound at 10 µM was 0.01. The compound further registered an AUC(0-t) at 4 h in data set [5] of 0.16 µM·h. Besides, the concentration in data set [7] peaked (Cmax) at 88 nM. In data set [8], the concentration at 4 h turned out to be 33 nM.
As for `Cc1cccc(Cl)c1NC(=O)c1cnc(Nc2cc(NCCN3CCOCC3)ncn2)s1`, the IC50 in [1] is 82 nM; in [2] it was 170 nM; in data set [3], under 2 nM; in data set [6], 270 nM. The AUC(0-t) at 4 h in data set [5] was found to be 17 µM·h. Further, the Cmax in [7] was found to be 9600 nM. This compound also showed a concentration at 4 h in [8] of 1900 nM.
Turning to `Cc1cc(Nc2ncc(C(=O)Nc3c(C)cccc3Cl)s2)nc(C)n1`, the figures for the IC50 in [1] and in data set [3] were 67 nM and 1.6 nM, respectively.
Turning to `Cc1nc(Nc2ncc(C(=O)Nc3c(C)cccc3Cl)s2)cc(N2CCN(CCO)CC2)n1.O` [DASATINIB], the Cmax in data set [9] came out at 13.2 µM; in [18] it was 500 nM; in [7], 2700 nM. Further, the clearance in [10] came to 26.4 mL/min/kg. The IC50 in [1] is 9.4 nM; in data set [2], 12 nM; in data set [3], under 1 nM; in data set [6], 52 nM. The AUC stood at 13.9 µM·h in data set [11] and 3.8 µM·h in data set [20]. In data set [12], the time of peak concentration (Tmax) stood at 2.2 h. The results for the MRT in [13] and in data set [16] were 6.7 h and 4.1 h, respectively. The F in [14] stood at 27%. For the same compound, the Activity result in data set [15] is given as “Non-toxic”. The Vd in data set [17] was 6.3 L/kg. The compound further gave a PPB in [19] of 91%. In addition, the AUC(0-t) at 4 h in data set [5] worked out at 4.8 µM·h. For the same compound, in data set [8], the concentration at 4 h stood at 700 nM.
On to `Cc1cccc(Cl)c1NC(=O)c1cnc(Nc2cc(N3CCOCC3)ncn2)s1`, for which the IC50 in [1] is 24 nM; in data set [2], 45 nM; in data set [3] it was under 3 nM; in data set [6], 270 nM. In data set [5], this compound registered an AUC(0-t) at 4 h of 1.7 µM·h. Further, the concentration in data set [7] peaked (Cmax) at 960 nM. In data set [8], the concentration at 4 h stood at 220 nM.
On to `Cc1nc(NCCN2CCOCC2)cc(Nc2ncc(C(=O)Nc3c(C)cccc3Cl)s2)n1`, for which the IC50 is 25 nM in [1], 47 nM in [2], under 1 nM in [3] and 180 nM in data set [6]. Further, in data set [5], the AUC(0-t) at 4 h turned out to be 3.1 µM·h. Moreover, in [7], the peak level (Cmax) was 2200 nM. Further, in [8], the concentration at 4 h was found to be 280 nM.
Take `Cc1nc(NCCCN2CCOCC2)cc(Nc2ncc(C(=O)Nc3c(C)cccc3Cl)s2)n1`: the IC50 was 14 nM in [1], 23 nM in data set [2], under 2 nM in data set [3] and 27 nM in data set [6]. In [4], the fraction unbound at 10 µM was 0.08. The AUC(0-t) at 4 h in [5] came to 11 µM·h. Besides, the Cmax in [7] came to 3100 nM. Besides, the concentration at 4 h in data set [8] was determined as 3100 nM.
As to `Cc1nc(Nc2ncc(C(=O)Nc3c(C)cccc3Cl)s2)cc(N2CCC(CO)CC2)n1`, the IC50 in data set [1] is 11 nM; in [2], 9 nM; in data set [3], under 1 nM; in [6] it was 41 nM. The compound further displayed an AUC(0-t) at 4 h in data set [5] of 3.5 µM·h. This compound also gave a Cmax in data set [7] of 2500 nM. This compound also had a concentration at 4 h in data set [8] of 180 nM.
As for `Cc1nc(Nc2ncc(C(=O)Nc3c(C)cccc3Cl)s2)cc(N2CCOCC2)n1`, the IC50 in data set [1] was 3.6 nM; in data set [2] it was 16 nM; in data set [3], under 3 nM; in data set [6], 27 nM. In addition, in data set [5], the AUC(0-t) at 4 h stood at 0.16 µM·h. The same compound came in with a Cmax in data set [7] of 67 nM. For the same compound, in data set [8], the concentration at 4 h was determined as 37 nM.
Turning to `Cc1nc(NCCO)cc(Nc2ncc(C(=O)Nc3c(C)cccc3Cl)s2)n1`, the IC50 in data set [1] is 27 nM; in [2], 140 nM; in data set [3], under 4 nM; in [6] it was 210 nM. The AUC(0-t) at 4 h in data set [5] stood at 1.5 µM·h. The compound also yielded a Cmax in [7] of 800 nM. In data set [8], the concentration at 4 h came to 170 nM.
Consider `Cc1cccc(Cl)c1NC(=O)c1cnc(Nc2cccc(NCCCN3CCOCC3)n2)s1`, for which the IC50 in [1] was 10 nM; in [2], 34 nM; in data set [3], under 2 nM; in data set [6] it was 32 nM. Moreover, in [5], the AUC(0-t) at 4 h was 13 µM·h. In [7], the concentration peaked (Cmax) at 8600 nM. This compound also displayed a concentration at 4 h in data set [8] of 1100 nM.
As for `Cc1cccc(Cl)c1NC(=O)c1cnc(Nc2cccc(NCCO)n2)s1`, the concentration for half-maximal inhibition (IC50) in data set [1] is 13 nM; in data set [2] it was 3.1 nM; in data set [3] it was under 3 nM; in data set [6], 7.9 nM. Also, in data set [4], the fraction unbound at 10 µM was 0.08. Also, the AUC(0-t) at 4 h in data set [5] was found to be 7.2 µM·h. Further, in data set [7], the concentration peaked (Cmax) at 7000 nM. Also, the concentration at 4 h in data set [8] came to 300 nM.

For the origin of these results see ChEMBL document CHEMBL1149291, “Discovery of N-(2-chloro-6-methyl- phenyl)-2-(6-(4-(2-hydroxyethyl)- piperazin-1-yl)-2-methylpyrimidin-4-ylamino)thiazole-5-carboxamide (BMS-354825), a dual Src/Abl kinase inhibitor with potent antitumor activity in preclinical assays” (J Med Chem, 2004).
